From PubChem BioAssay
Rows were chosen to be rich in hits. Some 4% of all compounds tested hit in one or more screens of this group.
hERG rescue = compounds protecting human hERG from proarrhythmic drug block. CHO-hERG, FluxOR thallium flux, dofetilide IC70 present. activation (rescue from dofetilide block), less the hit threshold, % at 10 µM. AID 1511. 310,000 compounds, 0.51% hits;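 active = activation above the mean of controls blocked by dofetilide plus 5 SD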;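 also: thallium influx through hERG after potassium depolarization seen as dye fluorescence rise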
KCNK9 inh = inhibitors of human KCNK9 two-pore domain potassium channel. Q9NPC2. HEK293 KCNK9, FluxOR thallium flux fluorescence; hits give low values. B-score at 10 µM. 310,000 compounds, 1.2% hits. AID 488922;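 active = ratio B-score over 3 SD below the library mean, with starting fluorescence within 5 SD of its mean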;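 also: negative B-score means less thallium flux so channel inhibition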
PHOSPHO1 inh = inhibitors of human PHOSPHO1 phosphatase. Q8TCT1. recombinant PHOSPHO1, absorbance phosphatase assay. inhibition, % at 13.3 µM. 290,000 compounds, 1.1% hits; in the data active = inhibition above about 60%
KCNQ1 inh = human KCNQ1 channel inhibition; CHO-K1 KCNQ1, FluxOR thallium flux fluorescence; hits give high values; B-score at 10 µM; 310,000 compounds, 1.3% hits; AID 2642;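 active = compounds whose thallium flux B-score, printed positive for inhibition, exceeds three library SD while starting fluorescence stays within three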;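 also: channel opened by potassium depolarization with thallium stimulus after 20 min compound exposure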
Target sequence (P51787 whole entry, looked up): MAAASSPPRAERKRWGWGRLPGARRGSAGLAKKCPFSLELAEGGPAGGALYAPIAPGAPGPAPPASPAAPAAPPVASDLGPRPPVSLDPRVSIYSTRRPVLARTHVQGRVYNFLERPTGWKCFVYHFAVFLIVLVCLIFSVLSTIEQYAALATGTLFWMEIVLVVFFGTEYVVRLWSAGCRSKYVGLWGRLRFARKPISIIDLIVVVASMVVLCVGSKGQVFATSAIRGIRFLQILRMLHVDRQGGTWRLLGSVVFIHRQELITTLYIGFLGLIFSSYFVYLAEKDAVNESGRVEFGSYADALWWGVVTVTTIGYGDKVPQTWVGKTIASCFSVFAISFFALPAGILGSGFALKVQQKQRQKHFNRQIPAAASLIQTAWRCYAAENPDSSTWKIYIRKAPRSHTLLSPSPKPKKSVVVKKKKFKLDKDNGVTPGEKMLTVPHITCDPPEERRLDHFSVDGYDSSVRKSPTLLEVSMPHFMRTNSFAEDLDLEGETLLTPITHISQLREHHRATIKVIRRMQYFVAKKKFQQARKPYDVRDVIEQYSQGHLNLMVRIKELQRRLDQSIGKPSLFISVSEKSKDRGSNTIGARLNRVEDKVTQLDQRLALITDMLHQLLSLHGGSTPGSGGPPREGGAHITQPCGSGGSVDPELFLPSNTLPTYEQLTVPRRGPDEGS
KCNQ1 pot = potentiates or activates the human KCNQ1 potassium channel | P51787 | CHO-K1 KCNQ1, thallium flux FluxOR fluorescence; hits give high values | B-score at 10 µM | 310,000 compounds, 0.35% hits | AID 2648;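 active = fluorescence ratio B-score, a plate-corrected score, at least three library SD, with initial intensity B-score within 5 SD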
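Schedule – 37 °C overnight plating, 90-min dark dye load, 20-min compound pretreatment · System – stable KCNQ1 CHO-K1 line · Probe or stimulus – thallium- and potassium-containing depolarizing buffer · Measured by – kinetic FluxOR fluorescence, 10 s baseline plus 110 s post-stimulus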
KCNK3 inh = human KCNK3 channel inhibition, primary screen; B-score at 10 µM; 340,000 compounds, 0.84% hits; CHO-KCNK3 thallium flux, FluxOR fluorescence; hits give low values; O14649;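 active = B-score under library mean minus 4 SD, starting fluorescence ratio at most library mean plus 5 SD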;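 also: more negative B-score means stronger inhibition of thallium flux through KCNK3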
Numbers without * were called inactive; i = inactive; . = not tested or not shown.

SMILES	hERG rescue	KCNK9 inh	PHOSPHO1 inh	KCNQ1 inh	KCNQ1 pot	KCNK3 inh
Cc1ccc(N/C(N)=N/c2nc3c(c(=O)[nH]2)CCCC3)c(C)c1	1	i	8	i	i	i
COc1ccc(C(=O)Nn2c(SCC(=O)NC3CCCCC3)nc3ccccc3c2=O)cc1	-6	i	12	i	i	i
S=C(NCCN1CCOCC1)N/N=C/c1c2ccccc2cc2ccccc12	-10	i	24	i	i	i
COc1ccc(-c2noc(CCCCC(=O)N3CCN(c4cc(C)ccc4C)CC3)n2)cc1	.	.	.	.	.	-11*
O=C(Nc1cccc(-c2nc3ccccc3[nH]2)c1)c1ccco1	-37	-6.9*	9	i	i	i
N#Cc1nc(COc2ccc(Cl)cc2Cl)oc1N1CCN(c2ccccc2)CC1	-17	-6.6*	-7	i	i	i
COc1ccc(N=C2O/C(=C/c3sc(=S)n(CC4CCCO4)c3O)N=C2C#N)cc1 (stereo unspecified)	-17	i	36	10*	i	i
S=C1NCCc2ccc(Cl)cc2C1c1ccccc1 (stereo unspecified)	.	.	8	.	.	-10*
CCn1cc(C2C3=C(CC(C)(C)CC3=O)N(c3ccc(C)cc3)C3=C2C(=O)CC(C)(C)C3)c(C)n1	.	.	.	.	.	i
CC(=O)Nc1ccc(S(=O)(=O)Nc2nc3ccccc3nc2Sc2nncn2C)cc1	-8	i	54	i	i	i
O=C(c1ccc(S(=O)(=O)N2CCCC2)cc1)N1CCN(c2cccc(Cl)c2)CC1	-12	i	58	i	9*	i
COCCCNC(=S)NNC(=S)Nc1ccc(F)cc1F	-15	i	83*	i	i	i
O=C(NCCc1ccccc1)C(=O)NCC1CCNCC1	4.6*	i	-24	i	i	.
CC(=O)c1ccc(NC(=O)CN2CCC(NC(=O)C3CCCCC3)CC2)cc1	6.1*	i	10	i	i	i
CN1C(=O)/C(=C\c2ccc(N(C)C)cc2)OC1=S	-17	i	30	11*	i	i
CC1(C)CC(=O)C2=C(C1)OC(N)=C(C#N)C2c1ccc[nH]1 (stereo unspecified)	-7	i	34	i	i	i
CCOC(=O)c1sc2ncnc(NCc3ccco3)c2c1C	16*	i	-5	i	37*	i
CCCCn1nnc(NC(=S)NC(=O)c2ccc(-c3cccc(Cl)c3Cl)o2)n1	7.4*	i	-2	i	i	i
Cc1sc2ncnc(N3CCC(C(=O)NNC(=O)c4ccc(Cl)cc4)CC3)c2c1C	-15	i	.	i	i	i
CCOCCCNC(=O)CCc1nnc2ccc(N3CCCCC3)nn12	-2	i	.	i	i	i
CCCCn1nc(C(=O)N[C@@H](CCSC)c2nc3ccccc3[nH]2)c2ccccc2c1=O	-4	-7.5*	7	i	i	i
Cc1cc(C(=O)CSc2nnc(-c3ccco3)o2)c(C)n1-c1ccc2c(c1)OCCO2	-10	i	92*	i	i	i
CCCCC(=O)NNC(=S)NC(=O)CCC	-11	i	-4	i	i	i
COc1ccc2c(/C=C/c3cc[n+](C)cc3)c[nH]c2c1	-14	i	22	i	i	i
CCCCn1nc2cc(C(=O)NCc3ccc(C(F)(F)F)cc3C(F)(F)F)ccc2c1OCC	-8	i	15	6*	i	i
SMILES	hERG rescue	KCNK9 inh	PHOSPHO1 inh	KCNQ1 inh	KCNQ1 pot	KCNK3 inh
C=CCN(CC=C)C(=S)NC(=O)/C=C/c1ccc(C)cc1	-4	i	-15	i	i	i
Cc1ccccc1Nc1nc(N)nc(COC(=O)CCS(=O)(=O)c2ccccc2)n1	-21	i	-8	i	i	i
C/C=C(/C)C(=O)O[C@@H]1c2c(ccc3ccc(=O)oc23)OC(C)(C)[C@@H]1OC(=O)/C(C)=C\C	-6	-7.4*	28	i	i	i
N=c1oc2cc(O)ccc2cc1C(=O)Nc1ccc(Cl)cc1	-7	i	44	6*	i	i
COC(=O)c1sc(NC(=S)NC(=O)c2ccccc2C)nc1C	25*	i	20	i	42*	i
CCN(CC)CCCNc1ccc(-c2nnc(-c3ccc(OCC(C)C)cc3)o2)cn1	-25	i	32	9*	i	i
COc1ccc(C(=O)Nc2ccc(Cl)cc2C(=O)NCc2ccco2)cc1	-19	i	-17	i	i	i
C/C(=N/NC(=O)c1cc(-c2cccc([N+](=O)[O-])c2)n[nH]1)c1ccc(Cl)cc1	-6	i	-3	i	i	i
O=C(NCc1ccncc1)c1ccccc1Nc1ccc(SC(F)F)cc1	-2	i	37	i	i	i
Cc1ccc2nc(NC(=S)NC(=O)c3cccs3)sc2c1	10*	i	-36	i	17*	i
O=C(c1ccc([N+](=O)[O-])cc1)N1CCC(Cc2ccccc2)CC1	-10	-7.4*	40	i	i	i
COc1ccc(C(=O)NC2CCSC2=O)cc1 (stereo unspecified)	-7	i	-8	i	i	i
COc1ccc(S(=O)(=O)N2CCN(C(=O)c3sccc3-c3ccccc3)CC2)cc1	-6	i	.	i	i	i
CCn1c(=NC(=O)COc2ccccc2)sc2cccc(F)c21	-10	i	28	i	i	i
O=c1[nH]c2sc3c(c2c(=O)n1Cc1ccccc1)CCC3	-2	i	2	i	i	i
Cc1ccc(NC(=S)NC(=O)c2ccc(Br)o2)c(C)c1	0	i	32	i	i	i
N#CC(c1ccc(Cl)cc1)c1ccc2c(C(F)(F)F)cc(C(F)(F)F)nc2n1 (stereo unspecified)	-4	i	4	i	60*	i
COCCNCC1C(Oc2ccc(Cl)cc2)C(=O)N1c1ccccc1C (stereo unspecified)	-6	i	36	i	i	i
CCC(=O)c1cn(CC(=O)Nc2ccc(C)cc2)c2ccccc12	0	i	29	i	i	i
COc1ccc(C2=NN(C(=O)CN3CCOCC3)C(c3nc4ccccc4[nH]3)C2)cc1 (stereo unspecified)	-5	i	48	i	i	i
Cc1cc(N)n2nc(C)c(-c3ccccc3)c2n1	-9	i	60*	i	i	i
